# Screening data as filed in PubChem BioAssay.
# A selection: hits, their analogues and other compounds. The true share with any hit is near 3.4%.
# S100A4 inh HTS: blocks human S100A4 binding to myosin IIA peptide. P26447. S100A4/TAMRA-MyoIIA peptide fluorescence polarization. inhibition, % at 10.7 µM. 360,000 tested, 0.14% active. AID 652163;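 active means mean inhibition of at least 70% across replicates, with every replicate also reaching that level; inconclusive means mean inhibition reaches 70% but some replicates fall short; inactive means mean inhibition below 70%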
#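 incubation = readout 5 min after mixing, signal stable up to 60 min | system = S100A4 monomer protein | buffer or medium = HEPES pH 7.2 with CaCl2, KCl, NaCl, DTT, Triton | benchmarks = neutral control DMSO, positive control TFP | also added = fluorescent myosin IIA peptide, 5 nM | compound dosing = one concentration per compound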
# E-sel inducer: induces E-selectin expression in human endothelial cells; HUVEC E-selectin immunofluorescence imaging; normalized: neutral wells 0, TNF-alpha wells 100; AID 686992; P16581; 260,000 tested, 0.37% active; activation, % at 7.58 µM;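 active means mean E-selectin-positive cell signal at least 10% of the positive control, reached in at least 60% of replicates, without over 20% cell loss; inconclusive means no rule given, readout overlaps actives, possibly toxicity-flagged; inactive means the rest, including those meeting only one limit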
#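 assay system = HUVEC, human umbilical vein endothelial cells | input = 3,000 HUVEC seeded per well | medium = EGM-2 growth medium on 0.1% gelatin-coated wells | dosing = one compound dose added by pin transfer | signal = immunofluorescence imaging | read-out basis = % PE-positive cells | control set = TNF-alpha, DMSO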
# ERAP1 inh: inhibitors of human ERAP1 aminopeptidase | 340,000 tested, 0.15% active | inhibition, % at 10.7 µM | AID 652197 | recombinant ERAP1, Leu-AMC fluorescence, 60 min;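 active means mean replicate inhibition of at least 30%, or all replicates individually reaching that 30% level; inactive means mean below 30% and not every replicate reaching it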;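 further: 0% = neutral control wells and 100% = L-leucinethiol positive control wells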
# Target sequence (Q9NZ08 whole entry, looked up): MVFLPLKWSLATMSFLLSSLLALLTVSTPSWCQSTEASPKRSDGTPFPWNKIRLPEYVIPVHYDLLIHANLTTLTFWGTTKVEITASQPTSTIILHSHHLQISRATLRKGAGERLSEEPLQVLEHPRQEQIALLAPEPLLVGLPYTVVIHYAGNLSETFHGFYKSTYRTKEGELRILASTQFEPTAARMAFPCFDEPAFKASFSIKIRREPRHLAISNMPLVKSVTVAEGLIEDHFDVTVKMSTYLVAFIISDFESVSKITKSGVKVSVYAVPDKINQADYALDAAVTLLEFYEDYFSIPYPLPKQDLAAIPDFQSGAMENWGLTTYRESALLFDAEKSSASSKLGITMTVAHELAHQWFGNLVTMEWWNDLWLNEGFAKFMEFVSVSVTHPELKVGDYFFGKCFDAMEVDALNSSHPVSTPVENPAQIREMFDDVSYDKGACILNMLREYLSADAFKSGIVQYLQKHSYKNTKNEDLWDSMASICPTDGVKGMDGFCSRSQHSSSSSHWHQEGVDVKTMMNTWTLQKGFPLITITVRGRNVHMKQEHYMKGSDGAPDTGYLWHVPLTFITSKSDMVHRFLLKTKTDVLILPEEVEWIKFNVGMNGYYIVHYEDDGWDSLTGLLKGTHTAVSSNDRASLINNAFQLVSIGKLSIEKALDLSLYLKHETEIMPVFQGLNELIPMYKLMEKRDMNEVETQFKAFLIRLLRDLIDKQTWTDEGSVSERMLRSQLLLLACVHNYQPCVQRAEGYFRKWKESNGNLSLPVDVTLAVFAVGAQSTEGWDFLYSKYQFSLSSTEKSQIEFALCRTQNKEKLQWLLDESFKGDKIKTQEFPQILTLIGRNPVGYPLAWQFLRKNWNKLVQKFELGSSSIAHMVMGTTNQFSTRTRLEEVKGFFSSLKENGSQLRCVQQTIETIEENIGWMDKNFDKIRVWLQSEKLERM
# rRNA inh HTS: inhibits bacterial ribosomal RNA function over humanized ribosomes | E. coli WT GFP vs humanized-ribosome RFP mutants, fluorescence, 24 h; active compounds read low; DMSO median 0, no signal -100 | GFP signal change (wild-type ribosome), % (no concentration beside the values) | 350,000 tested, 1.6% active | AID 720706;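 active means significant combined selectivity score with lowered wild-type GFP, culture density cut under 30%, mutant RFP and density less affected; inactive means any of these conditions unmet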
# AF4-AF9 inh: MLL-AF4/AF9 protein interaction inhibition. P42568. AlphaScreen, biotin-AF4 peptide binding to FLAG-AF9. inhibition, % at 10 µM. 350,000 tested, 0.47% active. AID 651704;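 active means every replicate reaching a set inhibition limit, whatever the replicate mean, cut at about 25% in these data; inconclusive means mean inhibition reaches that limit but some replicates miss it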;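 further: 0% = plate neutral control median and 100% = total signal loss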
# SIRT5 inh: inhibitors of human sirtuin-5 desuccinylase; 330,000 tested, 1.1% active; Q9NXA8; inhibition, % at 15 µM; Purified SirT5, succinyl-peptide AMC, trypsin-coupled fluorescence; in the data active means inhibition above about 15%; inconclusive means no clear call, values can overlap the other calls
# Active calls of the source: *; i = inactive; ? = inconclusive; . = not tested or not shown.
SMILES,S100A4 inh HTS,E-sel inducer,ERAP1 inh,rRNA inh HTS,AF4-AF9 inh,SIRT5 inh
O=C(CN1CCC(n2nnc3cc(F)ccc32)CC1)N1CCc2ccccc2C1,1.5,.,-4.1,-23.1*,6.3,-9.3
CN(C)c1ccc2c(c1)[C@H]1C[C@H](CC(=O)N3CCCCC3)O[C@H](CO)[C@H]1O2,-2.6,0.3,-1.5,3.1,-1.1,4.6
COc1cccc(S(=O)(=O)N(C)C[C@@H]2Oc3cc(C#CCC(C)C)ccc3S(=O)(=O)N([C@@H](C)CO)C[C@@H]2C)c1,6.2,-0.2,-0.7,1.2,-3.2,-5.0
O=C(NCCCCc1ccccc1)c1ccccc1Br,-2.8,.,-2.2,-36.2*,1.5,-3.1
CC#C[C@]1(O)CC[C@H]2[C@@H]3CCC4=CC(=O)CCC4=C3[C@@H](c3ccc(N(C)C)cc3)C[C@@]21C,9.3,1.9,1.0,.,32.9*,-0.5
Cc1nc2ccccc2c2c1CC(C(C)(Cl)Br)O2 (centres undefined),-6.9,.,-2.4,-29.9*,-13.8,-0.6
COc1ccccc1CCNC(=O)Nc1cccc([N+](=O)[O-])c1,0.3,.,-7.1,-20.4*,6.6,-3.7
Cc1ccc(-c2ccc(/C=C3/NC(=O)NC3=O)o2)cc1[N+](=O)[O-],-17.7,.,-1.2,33.5,-2.3,0.7
O=C(Nc1ccccc1Cl)C1CCCN(c2ncnc3c2nc2n3CCCCC2)C1 (centres undefined),0.1,.,-3.3,-30.0*,5.5,0.2
C[C@H](CO)N1C[C@H](C)[C@@H](CN(C)Cc2ccc(Oc3ccccc3)cc2)Oc2ccc(NC(=O)Cn3cnnn3)cc2C1=O,-5.0,-9.1,2.4,-1.1,3.9,5.0
COc1ccc2c3c([nH]c2c1)[C@H](CO)N(C(=O)c1ccccn1)CC31CN(S(C)(=O)=O)C1,6.6,0.6,-2.1,3.8,-2.3,0.2
COc1ccc(S(=O)(=O)N(C)C[C@@H]2OCc3cn(nn3)CCCC(=O)N([C@@H](C)CO)C[C@@H]2C)cc1,38.6,-0.3,-1.9,-1.2,-0.4,-3.6
Cc1onc(-c2c(F)cccc2Cl)c1C(=O)N1CCSCC1,-4.0,0.1,0.7,-28.9*,-2.8,-2.2
CC1CC(NC(=O)c2cc3c(=O)n4ccccc4nc3n2C)CC(C)(C)C1 (centres undefined),-0.1,.,2.0,2.5,-22.7,15.0*
CC(Sc1nc(O)c(-c2ccccc2)c(=O)[nH]1)C(=O)Nc1ccc(Cl)cc1 (centres undefined),-21.3,.,3.2,-23.9*,-0.2,-0.3
Cc1c(C(=O)Cc2ccccc2)n(C)c2ccccc12,-27.4,-0.1,2.3,-26.2*,7.8,-1.2
CC(C)(C)C1CCC(=NOC(=O)c2ccc(F)cc2)CC1 (centres undefined),-3.0,3.3,-0.3,-41.4*,1.3,2.4
C[C@H]1CCCCO[C@H](CN(C)S(=O)(=O)c2cccs2)[C@@H](C)CN([C@@H](C)CO)C(=O)c2cc(NS(=O)(=O)c3cn(C)cn3)ccc2O1,-9.7,.,1.8,-3.0,1.4,-5.6
C[C@H](CO)N1C[C@H](C)[C@@H](CN(C)C(=O)Nc2ccc(C(F)(F)F)cc2)Oc2ccc(NC(=O)Cc3cn(C)c4ccccc34)cc2C1=O,-6.8,.,0.7,-3.0,-1.1,0.8
N#Cc1cnn(-c2ccc([N+](=O)[O-])cc2[N+](=O)[O-])c1N,-5.2,0.2,2.1,-7.5*,1.8,.
CCOc1ccc(-n2nc3c(Cl)nnc(C)c3c2C)cc1,1.5,.,1.8,0.4,58.1*,-6.7
O=C1NC(Cc2ccc(Cl)cc2)COCc2cnnn2CCC1c1ccccc1 (centres undefined),89.7*,0.1,0.2,-1.0,7.2,4.2
CC(C)[C@H](NC(=O)c1ccccc1)C(=O)OCC(=O)/C=C1/N(C)c2ccccc2C1(C)C,-2.0,.,-3.6,-30.7,2.0,-2.8
O=C1NC(Cc2cccc(Cl)c2)COCc2cnnn2CCC1c1ccccc1 (centres undefined),-5.9,-0.1,2.2,-0.4,1.6,5.5
COc1ccccc1NC(=O)N1C[C@@H](O)COC[C@H]2O[C@@H](CC(=O)N3CCC(Cc4ccccc4)CC3)CC[C@@H]21,.,0.1,.,i,.,.
SMILES,S100A4 inh HTS,E-sel inducer,ERAP1 inh,rRNA inh HTS,AF4-AF9 inh,SIRT5 inh
Cc1ccc(NC(=O)N(CCCN2CCOCC2)Cc2cccnc2)cc1C,-8.4,-0.4,7.2,15.0,39.2*,1.2
C[C@H](CO)N1C[C@H](C)[C@@H](CN(C)Cc2ccc(C(F)(F)F)cc2)Oc2ccc(NS(C)(=O)=O)cc2CC1=O,1.2,0.2,-2.0,-21.0,4.4,16.5*
C#CCOCCOCCOCCNc1nc(N2CCN(C(=O)[C@H](CCCN=C(N)N)n3cc(C(N)[C@@H](C)CC)nn3)CC2)nc(N2CCN(C(=O)[C@H](CCC(=O)O)n3cc([C@@H](N)CCCCN)nn3)CC2)n1 (some centres undefined),8.0,0.1,-7.8,11.3,15.7,.
O=C(CSc1ccccn1)N/N=C/c1cc([N+](=O)[O-])ccc1O,-4.7,3.8,2.2,-19.4*,2.7,2.3
Cc1ccc(S(=O)(=O)N(C)C[C@@H]2OCCCC[C@H](C)Oc3ccc(NS(C)(=O)=O)cc3C(=O)N([C@H](C)CO)C[C@@H]2C)cc1,41.5,-0.1,3.6,-2.5,1.4,4.2
C[C@H](CO)N1C[C@H](C)[C@H](CN(C)Cc2cccc(C(=O)O)c2)OCc2ccccc2-c2c(n(C)c3ccccc23)C1=O,10.0,-0.6,-1.9,3.7,-7.6,-3.3
CCC(=O)c1ccc(OCC(=O)Nc2nc(C)cs2)cc1,-2.5,0.0,-0.2,-26.9*,-6.7,.
COc1cccc(-c2ccc3c(c2)[C@H]2[C@H](CCN2C(=O)NC2CCCCC2)[C@H](CO)N3C)c1,56.0,0.4,-1.9,-13.4,15.1,-4.8
COc1ccccc1NC(=O)N1CCN(c2cccc(C(F)(F)F)c2)CC1,-0.9,.,1.5,-34.3,.,18.3*
CN(C)CC#Cc1ccc([C@@H]2[C@@H](CO)N3CCCCN(CC4CC4)C[C@@H]23)cc1,-5.7,-0.4,-0.2,2.7,25.8*,1.5
COc1cc(OC)cc(C(=O)NCC(=O)OCC(=O)/C=C2/N(C)c3ccccc3C2(C)C)c1,-45.0,.,5.8,-22.3,3.0,26.6*
CCN(CC)CCSc1nnc(Nc2ccccc2)n1-c1ccccc1,1.0,.,-1.1,9.8,0.0,.
COc1ccc(CN(C)Cc2c(O)ccc3ccccc23)cc1,1.9,.,0.5,-2.9,-0.7,1.6
CCCCCC[n+]1ccccc1/C=C/c1ccc(N(C)C)cc1,92.9*,-0.1,12.7,-54.2,18.7,8.9
